This is a sample that favours compounds with a hit; in the whole collection about 2.4% have one here.
MC4R antag cAMP: MC4R antagonists of cAMP signaling, primary screen, cell-based, TR-FRET, antagonist arm of biased-ligand search; MC4R-expressing cells, MTII-stimulated cAMP, LANCE TR-FRET; inhibition, % at 6.5 µM; actives 0.48% (n = 360,000); AID 540295, 2011;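 active = inhibition above its plate's cutoff, the mean of tested wells on that plate plus 3 SD, cut at about 29% in these data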;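 also: 0% = Melanotan II alone and 100% = Melanotan II plus saturating MCL0020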
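material = U2OS cells stably expressing human melanocortin 4 receptor (MC4R) | also added = Melanotan II challenge | dosing = single nominal compound dose of 6.5 µM | detection = TR-FRET with Eu-cAMP and labeled anti-cAMP, 671 nm | replication = singlicate | timing = compound 30 min, challenge 1 h, detection 1 h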
MC4R barr agon: MC4R agonists recruiting beta-arrestin, primary screen, cell-based, luminescence, agonist arm of biased-ligand search. U2OS MC4R beta-arrestin complementation; percent of melanotan II response, DMSO zero. activation, % at 8.9 µM. actives 0.98% (n = 360,000). AID 540308, 2011;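 active = activation above a per-plate cutoff, the mean activation of sample wells on that plate plus 3 SD, cut at about 8% in these data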
HTR5A inv ctr: HTR5A inverse agonists in luminescence cell assay, primary screen, counter-screen for OPRM1-OPRD1 heterodimer inverse agonist project, full-deck HTS; inhibition, % at 9.3 µM; HTR5A cell line, inverse agonism; actives 0.083% (n = 340,000); 5-hydroxytryptamine receptor 5A (Homo sapiens), P47898; in the data active = inhibition mostly above about 23%, no sharp cut-off; inactive = mostly below about 18%;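 also: 0% = cells with DMSO and 100% = no-cell wells with DMSO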
HTR5A ag: HTR5A agonists in luminescence cell assay, primary screen, counter-screen for OPRM1-OPRD1 heterodimer agonist project, full-deck HTS; 5-hydroxytryptamine receptor 5A (Homo sapiens), P47898; cell-based; activation, % at 9.3 µM; actives 0.61% (n = 340,000); AID 504692, 2011; in the data active = activation mostly above about 9.5%, no sharp cut-off; inactive = mostly below about 7.6%;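 also: 0% = cells with vehicle only and 100% = reference agonist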
OPRM1-OPRD1 inv: inverse agonists of MOR-DOR heterodimerization, primary screen, cell-based, luminescence; Mu-type opioid receptor (Homo sapiens) + Delta-type opioid receptor (Homo sapiens), …; cell-based MOR-DOR heterodimer luminescence, inverse agonism; inhibition, % at 9.3 µM; actives 0.21% (n = 340,000); in the data active = inhibition above about 22%, passing the limit was not always enough;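 also: 0% = cells with DMSO and 100% = wells without cells with DMSO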
Target sequence (P35372 whole entry, looked up): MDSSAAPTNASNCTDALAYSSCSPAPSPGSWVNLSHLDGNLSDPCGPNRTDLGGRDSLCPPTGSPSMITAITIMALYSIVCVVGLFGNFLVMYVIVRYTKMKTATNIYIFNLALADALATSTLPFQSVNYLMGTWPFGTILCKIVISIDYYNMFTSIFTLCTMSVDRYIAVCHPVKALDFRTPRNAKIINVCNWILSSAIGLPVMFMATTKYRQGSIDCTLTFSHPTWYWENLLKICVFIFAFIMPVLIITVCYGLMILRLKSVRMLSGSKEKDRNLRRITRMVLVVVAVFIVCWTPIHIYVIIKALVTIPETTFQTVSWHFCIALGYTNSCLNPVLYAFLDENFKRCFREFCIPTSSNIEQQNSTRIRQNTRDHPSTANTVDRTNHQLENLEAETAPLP
Target sequence (P41143 whole entry, looked up): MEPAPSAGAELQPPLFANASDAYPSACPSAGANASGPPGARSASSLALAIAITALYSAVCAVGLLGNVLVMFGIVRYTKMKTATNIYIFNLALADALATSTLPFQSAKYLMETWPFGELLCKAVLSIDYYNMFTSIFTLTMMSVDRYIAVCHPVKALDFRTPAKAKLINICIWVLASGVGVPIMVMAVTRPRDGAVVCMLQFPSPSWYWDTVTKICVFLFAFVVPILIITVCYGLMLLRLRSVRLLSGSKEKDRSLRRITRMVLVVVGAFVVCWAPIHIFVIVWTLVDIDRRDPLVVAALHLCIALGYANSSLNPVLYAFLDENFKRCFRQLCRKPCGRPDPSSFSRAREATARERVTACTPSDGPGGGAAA
MOR-DOR ag: agonists of OPRM1-OPRD1 heterodimerization, primary screen, cell-based, luminescence; activation, % at 9.3 µM; cells; Mu-type opioid receptor (Homo sapiens) + Delta-type opioid receptor (Homo sapiens), …; actives 0.3% (n = 340,000); in the data active = activation above about 18%;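 also: 0% = vehicle-treated cells and 100% = reference agonist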
MC4R barr conf: MC4R beta-arrestin agonists, retest, confirmation, cell-based, luminescence, U2OS; activation, % at 8.9 µM; U2OS MC4R beta-arrestin recruitment; scaled DMSO 0%, Melanotan II 100%; actives 31% (n = 2,400); shares compounds with MC4R barr agon; AID 602192, 2012;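 active = mean activation across replicates above the hit cutoff set in the earlier primary screen, cut at about 8% in these data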
MOR-DOR barr ag: agonists of MOR-DOR heterodimerization, counter-screen for MC4R biased agonist project, cell-based, luminescence; shares compounds with MC4R barr agon; U2OS PathHunter beta-arrestin, beta-gal luminescence; percent of deltorphin B response, DMSO zero; activation, % at 9.2 µM; actives 5.8% (n = 2,400);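 active = mean activation across replicates exceeds the hit threshold derived in the earlier primary screen, cut at about 18% in these data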;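 also: 100% = deltorphin B at 0.9 µM final and 0% = DMSO alone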
* hit, by the source's call; . = no result shown.

SMILES | MC4R antag cAMP | MC4R barr agon | HTR5A inv ctr | HTR5A ag | OPRM1-OPRD1 inv | MOR-DOR ag | MC4R barr conf | MOR-DOR barr ag
O=C(c1cc(-c2cccc(O)c2)on1)N1CCCCC1 | 2.0 | 0.3 | -11.2 | 3.7 | 10.1 | -1.7 | . | .
CCCCCn1c(SCC(=O)OCC)nc2cc(C(=O)NCc3ccco3)ccc2c1=O | 11.6 | 12.7* | 8.5 | -2.4 | -5.5 | 1.0 | 2.4 | 30.6*
Cn1c(=O)c2c(nc(N3CCOCC3)n2C/C=C/c2ccccc2)n(C)c1=O | 5.6 | -2.1 | . | . | . | . | . | .
CCN(CC)Cc1c(C(=O)N/N=C/c2cccc3ccccc23)nnn1-c1nonc1N | 7.5 | 1.6 | -4.1 | 1.4 | -26.5 | 3.3 | . | .
O=C(NCc1cccnc1)c1cccc2c1C(=O)N(Cc1cccnc1)C2 | 11.3 | -2.4 | -20.9 | 7.8 | 16.2 | -2.7 | . | .
Cn1c(O)c(C2=c3ccccc3=NC2=O)[nH]c1=S | -7.3 | -0.5 | -5.0 | 7.3 | -11.5 | 2.3 | . | .
CCCc1cc(=O)oc2c(C)c(OCC(=O)Nc3ccc(CN4CCOCC4)cc3)ccc12 | -1.9 | 15.7* | -0.6 | 6.2 | -3.3 | 0.6 | -0.8 | 1.9
Cc1ccccc1OCC(=O)N/N=C/C=C/c1ccccc1 | -5.2 | 10.3* | 7.2 | 1.9 | -10.4 | 2.2 | 3.5 | 7.8
COc1cc2nc(SCC(=O)NCc3ccco3)n(Cc3ccc(Cl)cc3)c(=O)c2cc1OC | -2.3 | 13.1* | -2.3 | 0.9 | 19.6 | -3.7 | -1.8 | 11.3
COc1cc(S(=O)(=O)n2ccc(C)n2)c(OC)cc1Cl | 2.1 | 1.6 | 1.6 | -1.2 | -4.2 | 0.7 | . | .
COc1ccc(OC)c(CC(NC(C)=O)C(=O)NC2CCN(c3nc(OC)nc(OC)n3)CC2)c1 (stereo unspecified) | -0.8 | -4.5 | 26.4 | -1.1 | 13.2 | -2.6 | . | .
CCOc1ccc(NC(=O)c2ccc(NS(=O)(=O)c3cccc4cccnc34)cc2)cc1 | 0.8 | -0.7 | 1.1 | -0.3 | 11.1 | -2.2 | . | .
O=C(Cc1ccc(NC(=O)C2CCCN(C(=O)C3CC3)C2)cc1)Nc1ccc(C(=O)N2CCOCC2)cc1 (stereo unspecified) | 12.8 | -1.2 | 8.9 | -2.6 | 6.6 | -1.4 | . | .
Cc1ccc(-c2csc(NC(=O)c3cccc([N+](=O)[O-])c3)n2)cc1 | 2.4 | 17.6* | -13.0 | -1.1 | -0.3 | 0.1 | 12.7* | 5.2
CCCCCN=C(N)N/N=C/c1c[nH]c2ccc(OC)cc12 | 12.8 | 10.1* | -40.3 | 11.3 | -44.3 | 8.2 | 14.5* | 30.9*
CC(NC(=O)COC(=O)CCN1C(=O)C2CC=CCC2C1=O)c1ccc(Br)cc1 (stereo unspecified) | 10.4 | -0.9 | -18.6 | 7.1 | 2.4 | -0.6 | . | .
Cc1ccc(NS(=O)(=O)c2ccc(-n3cccn3)cc2)cc1Cl | 13.0 | 12.6* | . | . | . | . | -0.1 | 7.5
COCC1CCCN(C(=O)c2ccc3nc(Cc4cccc(Cl)c4)oc3c2)C1 (stereo unspecified) | 20.3 | 2.6 | -22.1 | 3.0 | -10.0 | 1.9 | . | .
O=C(NC(=S)Nc1ccccc1C(=O)O)c1cncc(Br)c1 | -1.4 | -1.5 | -6.8 | 1.8 | 12.8 | -2.6 | . | .
Cc1ncc([N+](=O)[O-])n1CC(=O)Nc1ccccc1Cl | 9.2 | 0.2 | . | . | . | . | . | .
COc1ccc(-c2cc(C(F)(F)F)nc(SCC(=O)Nc3ccc4c(c3)OCO4)n2)cc1 | -2.5 | -0.9 | -19.2 | -1.7 | 5.2 | -1.2 | . | .
OC(COc1ccccc1)CN1CCCCC1 (stereo unspecified) | 11.8 | 1.6 | 4.9 | -1.4 | -4.0 | 0.8 | . | .
Nc1nonc1-n1nnc(C(=O)N/N=C/c2ccc(OCc3ccccc3)cc2)c1CNc1ccccc1 | 7.9 | 25.4* | -8.3 | 3.2 | -4.7 | 0.9 | 4.9 | 3.5
C=CCn1c(-c2ccccc2)cc(SC)c(C#N)c1=O | -3.9 | 12.4* | -17.2 | 6.1 | -2.7 | 0.5 | 0.2 | 3.0
CCc1nc2c(OCc3cccc(Cl)c3)cccn2c1N(C)C(=O)Nc1ccccc1OC | 2.1 | -1.9 | . | . | . | . | . | .
SMILES | MC4R antag cAMP | MC4R barr agon | HTR5A inv ctr | HTR5A ag | OPRM1-OPRD1 inv | MOR-DOR ag | MC4R barr conf | MOR-DOR barr ag
COc1ccc2oc(C(=O)OCC(=O)Nc3ccccc3OC)c(C)c2c1 | -5.6 | 13.8* | -0.5 | 10.2 | -3.0 | 0.6 | 4.4 | 3.7
CC(C)Sc1ncnc2[nH]ncc12 | 0.1 | 0.3 | -29.6 | 7.2 | -1.2 | 0.2 | . | .
O=[N+]([O-])c1ccc2c(c1)C(=Nc1ccccc1)c1ccccc1-2 | -5.1 | 11.4* | 4.3 | -1.1 | -53.6 | 10.7 | 1.7 | 4.2
COc1ccc(C2C(=O)c3ccccc3C2=Nc2ccc(Br)cc2)cc1 (stereo unspecified) | 5.1 | 25.9* | 5.5 | -2.0 | -4.3 | 0.8 | 10.7* | 6.4
COc1cc(/C=C(\C#N)C(=O)Nc2cccc3ncccc23)cc(OC)c1OC | 6.0 | -0.4 | -8.9 | 2.4 | 3.0 | -0.6 | . | .
Cc1cccc(CNc2ncnc3ccc(-c4ccccc4Cl)cc23)c1 | 3.7 | 0.5 | -5.5 | 2.0 | 8.4 | -1.4 | . | .
Cc1cc(C(=O)CSc2nnnn2-c2ccccc2)c(C)n1CCc1ccccc1 | 9.6 | 1.1 | -20.6 | -1.8 | 1.7 | -0.3 | . | .
O=C(Nc1ccc(F)cc1)C1C(c2ccccc2)C1(Cl)Cl (stereo unspecified) | -1.9 | 14.7* | 4.4 | -1.6 | -67.1 | 11.2 | 0.5 | 10.6
CC(O)CNC(=O)Cc1cc(=O)[nH]c(=O)[nH]1 (stereo unspecified) | -5.1 | 0.1 | 5.6 | -1.9 | 17.4 | -3.5 | . | .
COc1ccc(NC(=O)[C@@H]2CC=C[C@@H]3CCN(Cc4ccc(Cl)c(Cl)c4)C(=O)[C@@H]32)cc1 | 4.4 | 12.9* | 4.3 | -0.5 | -20.9 | 3.8 | 10.9* | 2.8
O=C(Nc1ccc(OCc2ccccc2)cc1)c1cccc([N+](=O)[O-])c1 | 5.8 | 10.1* | 5.2 | -1.5 | -51.4 | 9.8 | 1.4 | 11.6
CCCCN(C)C(=O)c1ccc(Nc2nc(C(N)Cc3ccc(C(F)(F)F)cc3)cs2)nc1 (stereo unspecified) | 4.6 | 30.2* | . | . | . | . | 23.4* | 34.7*
O=C(NC(=S)Nc1ccccc1Br)c1ccc2c(c1)OCO2 | 2.1 | 11.1* | -6.7 | 2.8 | 17.7 | -3.5 | -2.4 | 2.1
C#CCOc1ccc(/C=C2\SC(=S)N(Cc3cccnc3)C2=O)cc1 | 2.3 | 12.6* | 18.0 | 7.0 | -6.4 | 1.4 | 3.3 | 3.3
